Measured values published in ChEMBL document CHEMBL3351723, “New derivatives of lupane triterpenoids disturb breast cancer mitochondria and induce cell death” (Bioorg Med Chem, 2014).
Activity calls are given as the source filed them. The calls are words filed in the database; no cut-off is given here.

How the values were obtained:
Liver microsome [1] = assay: Effect on mitochondrial transmembrane potential in Wistar Han rat liver mitochondria energized with succinate assessed as mitochondrial transmembrane electropotential at 0.667 ug/mg of protein (reference value: 216.0 +/- 7.4 mV); format: functional
Outline: (§1)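 Isolated male Wistar rat liver mitochondria (1.5 mg protein) in 125 mM sucrose, 65 mM KCl, 5 mM KH2PO4, 2.5 mM MgCl2, 5 mM HEPES pH 7.4, 30°C, with 3 μM TPP+. Compound added for 1 min, then 10 mM succinate plus 3 μM rotenone. State 3 started with ADP (83.3 nmol/mg protein). ΔΨ read with a TPP+-selective electrode and calculated by the Kamo equation without binding correction.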

Liver microsome [2] = assay: Effect on mitochondrial transmembrane potential in Wistar Han rat liver mitochondria energized with succinate assessed as ADP depolarization at 0.067 ug/mg of protein (reference value: 34.7 +/- 1.4 mV); format: functional
Liver microsome [3] = assay: Effect on mitochondrial transmembrane potential in Wistar Han rat liver mitochondria energized with succinate assessed as time duration of lag phase at 0.067 ug/mg of protein (reference value: 82.8 +/- 23.5 sec); format: functional; outline: as §1
Liver microsome [4] = assay: Effect on mitochondrial transmembrane potential in Wistar Han rat liver mitochondria energized with succinate assessed as time duration of lag phase at 0.067 ug/mg of protein (reference value: 33.0 +/- 4.6 sec); format: functional; outline: as §1
Liver microsome [5] = assay: Effect on mitochondrial transmembrane potential in Wistar Han rat liver mitochondria energized with succinate assessed as mitochondrial transmembrane electropotential at 0.333 ug/mg of protein (reference value: 204.2 +/- 5.6 mV); format: functional
BJ = assay: Induction of apoptosis in human BJ cells assessed as distribution of mitochondrial polarization and morphology at 0.25 ug/ml after 6 hrs by confocal microscopy; format: cell-based
Outline: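 Cells were seeded on glass coverslips and left to attach for 24 h. They were then exposed to vehicle or 0.25 μg/ml compound for 6 h. For the last 30 min they were loaded with 100 nM TMRM in saline buffer with 15 mM glucose, and the probe was kept present during imaging. Mitochondrial polarization and morphology were imaged by fluorescence microscopy, and the TMRM fluorescence standard deviation was quantified. Four independent preparations, mean ± SEM.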

Liver microsome [6] = assay: Effect on mitochondrial transmembrane potential in Wistar Han rat liver mitochondria energized with succinate assessed as mitochondrial transmembrane electropotential at 1.333 ug/mg of protein (reference value: 204.2 +/- 5.6 mV); format: functional; outline: as §1
Liver microsome [7] = assay: Effect on mitochondrial transmembrane potential in Wistar Han rat liver mitochondria energized with succinate assessed as mitochondrial transmembrane electropotential at 0.667 ug/mg of protein (reference value: 204.2 +/- 5.6 mV); format: functional
Hs-578T = assay: Cytotoxicity against human Hs578T cells assessed as decrease in live cells at 1 ug/ml for 24 to 48 hrs by flow cytometry; format: functional
Outline: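 Hs578T seeded at 2.5×10^4 cells/ml, exposed to 1 μg/ml or DMSO for 24 and 48 h. Cells trypsinized and resuspended in HEPES-buffered saline with 15 mM glucose. Stained 15 min at 37°C with 1 μM ethidium homodimer and 0.1 μM calcein-AM. Green (calcein) and red (ethidium homodimer) signals read by flow cytometry. Mean ± SEM, 6 experiments.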

Liver microsome [8] = assay: Effect on mitochondrial transmembrane potential in Wistar Han rat liver mitochondria energized with succinate assessed as mitochondrial transmembrane electropotential at 0.06 ug/mg of protein (reference value: 220.6 +/- 2.5 mV); format: functional
Liver microsome [9] = assay: Effect on mitochondrial transmembrane potential in Wistar Han rat liver mitochondria energized with succinate assessed as time duration of lag phase at 0.667 ug/mg of protein Rvb = 46.7 +/- 3.9 sec); format: functional; outline: as §1
Liver microsome [10] = assay: Reduction in ADP-induced mitochondrial transmembrane electropotential in Wistar Han rat liver mitochondria energized with succinate at >0.3 ug/mg of protein; format: functional
Liver microsome [11] = assay: Effect on mitochondrial transmembrane potential in Wistar Han rat liver mitochondria energized with succinate assessed as mitochondrial transmembrane electropotential at 1.333 ug/mg of protein (reference value: 220.6 +/- 2.5 mV); format: functional; outline: as §1
Liver microsome [12] = assay: Effect on mitochondrial transmembrane potential in Wistar Han rat liver mitochondria energized with succinate assessed as ADP depolarization at 0.667 ug/mg of protein (reference value: 34.6 +/- 1.9 mV); format: functional
Liver microsome [13] = assay: Effect on mitochondrial transmembrane potential in Wistar Han rat liver mitochondria energized with succinate assessed as ADP depolarization at 0.067 ug/mg of protein (reference value: 34.6 +/- 1.9 mV); format: functional
Liver microsome [14] = assay: Effect on mitochondrial transmembrane potential in Wistar Han rat liver mitochondria energized with succinate assessed as time duration of lag phase at 0.067 ug/mg of protein (reference value: 46.7 +/- 3.9 sec); format: functional; outline: as §1
Liver microsome [15] = assay: Effect on mitochondrial transmembrane potential in Wistar Han rat liver mitochondria energized with succinate assessed as time duration of lag phase at 0.133 ug/mg of protein Rvb = 46.7 +/- 3.9 sec); format: functional; outline: as §1
Liver microsome [16] = assay: Effect on mitochondrial transmembrane potential in Wistar Han rat liver mitochondria energized with succinate assessed as ADP depolarization at 0.333 ug/mg of protein (reference value: 34.6 +/- 1.9 mV); format: functional
Liver microsome [17] = assay: Effect on mitochondrial transmembrane potential in Wistar Han rat liver mitochondria energized with succinate assessed as mitochondrial transmembrane electropotential at 0.133 ug/mg of protein (reference value: 198.0 +/- 5.6 mV); format: functional
Liver microsome [18] = assay: Effect on mitochondrial transmembrane potential in Wistar Han rat liver mitochondria energized with succinate assessed as ADP depolarization at 0.333 ug/mg of protein (reference value: 23.9 +/- 3.3 mV); format: functional
[19] = tested on: Liver mitochondria (Rattus norvegicus); assay: Effect on mitochondrial transmembrane potential in Wistar Han rat liver mitochondria energized with succinate assessed as time duration of lag phase at 1.333 ug/mg of protein (reference value: 40.5 +/- 4.5 sec)
Liver microsome [20] = assay: Effect on mitochondrial transmembrane potential in Wistar Han rat liver mitochondria energized with succinate assessed as ADP depolarization at 1.333 ug/mg of protein (reference value: 23.9 +/- 3.3 mV); format: functional
Liver microsome [21] = assay: Effect on mitochondrial transmembrane potential in Wistar Han rat liver mitochondria energized with succinate assessed as ADP depolarization at 0.133 ug/mg of protein (reference value: 23.9 +/- 3.3 mV); format: functional
Liver microsome [22] = assay: Effect on mitochondrial transmembrane potential in Wistar Han rat liver mitochondria energized with succinate assessed as mitochondrial transmembrane electropotential at 0.333 ug/mg of protein (reference value: 198.0 +/- 5.6 mV); format: functional
[23] = tested on: Liver mitochondria (Rattus norvegicus); assay: Effect on mitochondrial transmembrane potential in Wistar Han rat liver mitochondria energized with succinate assessed as time duration of lag phase at 0.667 ug/mg of protein (reference value: 40.5 +/- 4.5 sec)

SMILES: C=C(C)[C@@H]1CC[C@]2(COC(=O)C[n+]3ccc(N(C)C)cc3)CC[C@]3(C)[C@H](CC[C@@H]4[C@@]5(C)CC[C@H](OC(=O)C[n+]6ccc(N(C)C)cc6)C(C)(C)[C@@H]5CC[C@]43C)[C@@H]12.[Cl-].[Cl-]
- Activity (Liver microsome [1]): 206 mV
- Activity (Liver microsome [2]): 28.4 mV
- TIME (Liver microsome [3]): 0.0219 h

SMILES: C=C(C)[C@@H]1CC[C@]2(COC(=O)CC[n+]3ccc(N(C)C)cc3)CC[C@]3(C)[C@H](CC[C@@H]4[C@@]5(C)CC[C@H](OC(=O)CC[n+]6ccc(N(C)C)cc6)C(C)(C)[C@@H]5CC[C@]43C)[C@@H]12.[Cl-].[Cl-]
- TIME (Liver microsome [4]): 0.009 h
- Activity (Liver microsome [5]): 204 mV
- Activity (BJ): Non-toxic
- Activity (Liver microsome [6]): 199 mV
- Activity (Liver microsome [7]): 205 mV
- inhibition (Hs-578T): Active

SMILES: C=C(C)[C@@H]1CC[C@]2(COC(=O)C[N+](C)(C)C(C)C)CC[C@]3(C)[C@H](CC[C@@H]4[C@@]5(C)CC[C@H](OC(=O)C[N+](C)(C)C(C)C)C(C)(C)[C@@H]5CC[C@]43C)[C@@H]12.[Cl-].[Cl-]
- Activity (Liver microsome [8]): 217 mV
- TIME (Liver microsome [9]): 0.0146 h
- inhibition (Liver microsome [10]): Active
- Activity (Liver microsome [11]): 206 mV
- Activity (Liver microsome [12]): 21.9 mV
- Activity (Liver microsome [13]): 31.5 mV
- TIME (Liver microsome [14]): 0.0139 h
- TIME (Liver microsome [15]): 0.0137 h
- Activity (Liver microsome [16]): 28.8 mV

SMILES: C=C(C)[C@@H]1CC[C@]2(COC(=O)C(CC)[n+]3ccc(N(C)C)cc3)CC[C@]3(C)[C@H](CC[C@@H]4[C@@]5(C)CC[C@H](OC(=O)C(CC)[n+]6ccc(N(C)C)cc6)C(C)(C)[C@@H]5CC[C@]43C)[C@@H]12 (stereo not given in full)
- Activity (Liver microsome [17]): 197 mV
- Activity (Liver microsome [18]): 23.2 mV
- TIME [19]: 0.0136 h
- Activity (Liver microsome [20]): 21.8 mV
- Activity (Liver microsome [21]): 23.2 mV
- Activity (Liver microsome [22]): 193 mV
- TIME [23]: 0.0117 h
